From paper PMC10568961 (Research in Pharmaceutical Sciences, 2023)
≈ marks a conversion by molar mass, not a printed value. Like-named read-outs stand apart in the source and are kept apart here. Marks after values point to notes of the source that are not given here.

What was measured:
[1] = tested on: MRC-5 (human lung fibroblast) cells; experiment: Trypan blue dye exclusion assay, MRC-5 cells; format: cell-based
Procedure, shortened: (§1)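 Cells were seeded at 5,000/well for 24 h: MRC-5 in EMEM and A549 in F-12K, each with 10% FBS. They were then given test compound (50, 100, 150 μg/mL), cisplatin (0.5, 1, 2 μg/mL) or 0.5% DMSO control for 24–72 h at 37 °C, 5% CO2. After trypsinisation, viable cells were counted by trypan blue exclusion on a hemocytometer (quadruplicate wells). IC50 came from growth curves. At least three repeats.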

[2] = tested on: A549 (human lung carcinoma) cells; experiment: Trypan blue dye exclusion assay, A549 cells; format: cell-based
Procedure, shortened: as §1

[3] = tested on: MRC-5 (human lung fibroblast) cells; experiment: MTS cell viability assay, MRC-5 cells; format: cell-based
[4] = tested on: A549 cells; experiment: Scratch assay of cell migration; format: cell-based, human
Procedure, shortened: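 A549 monolayers were grown to 90–100% confluence in 24 h, scratched with a pipette tip and washed with PBS; initial gap width was measured at ×400. Cells were then kept in serum-free medium with test compound (0–150 μg/mL) or cisplatin (1 μg/mL) at 37 °C, 5% CO2. Gap widths were read by phase-contrast at each time point to 72 h, giving % wound closure. Three repeats.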

[5] = tested on: A549 cells; experiment: Matrigel invasion assay; format: cell-based, human
Procedure, shortened: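 Matrigel was diluted in cold serum-free medium and gelled overnight at 37 °C in Transwell upper chambers. A549 cells were added in serum-free medium with test compound (0–150 μg/mL) or cisplatin (1 μg/mL), with 10% FBS below as chemoattractant, for 24 and 48 h at 37 °C. Invaded cells were fixed (3.7% paraformaldehyde, methanol), stained with crystal violet and counted in five fields. % invasion was set against uncoated membrane. Three repeats.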

[6] = MTS cell viability assay, MRC-5 cells; format: cell-based, human; conditions: human, MRC-5 lung fibroblast cells
[7] = tested on: A549 (human lung carcinoma) cells; experiment: MTS cell viability assay, A549 cells; format: cell-based; conditions: for viability at 50 µg/mL / viability at 100 µg/mL / viability at 150 µg/mL: read-out: Cell viability (%)

## N.N.[Cl][Pt][Cl] [DDP, cis-diamminedichloroplatinum II]
[1]; MRC-5, 0.5 μg/mL, 24 h
  Number of cells: 13,900 ± 302^b
[1]; MRC-5, 0.5 μg/mL, 48 h
  Number of cells: 15,666 ± 418^a,b
[1]; MRC-5, 0.5 μg/mL, 72 h
  Number of cells: 21,100 ± 488^a,b
[1]; MRC-5, 1 μg/mL, 24 h
  Number of cells: 13,516 ± 414
[1]; MRC-5, 1 μg/mL, 48 h
  Number of cells: 15,400 ± 347^a,b
[1]; MRC-5, 1 μg/mL, 72 h
  Number of cells: 20,500 ± 465^a,b
[1]; MRC-5, 2 μg/mL, 24 h
  Number of cells: 12,933 ± 396^a
[1]; MRC-5, 2 μg/mL, 48 h
  Number of cells: 14,933 ± 292^b
[1]; MRC-5, 2 μg/mL, 72 h
  Number of cells: 19,666 ± 389^a,b
[2]; A549, 0.5 μg/mL, 24 h
  Number of cells: 14,000± 310^a,b
[2]; A549, 0.5 μg/mL, 48 h
  Number of cells: 14,050 ± 523^a,b
[2]; A549, 0.5 μg/mL, 72 h
  Number of cells: 16,666 ± 420^b
[2]; A549, 1 μg/mL, 24 h
  Number of cells: 11,250± 545^a,b
[2]; A549, 1 μg/mL, 48 h
  Number of cells: 11,616 ± 590^a,b
[2]; A549, 1 μg/mL, 72 h
  Number of cells: 12,833 ± 564^a,b
[2]; A549, 2 μg/mL, 24 h
  Number of cells: 8,583± 589^a,b
[2]; A549, 2 μg/mL, 48 h
  Number of cells: 9,833 ± 650^a,b
[2]; A549, 2 μg/mL, 72 h
  Number of cells: 8,983 ± 310^a,b
[3]; MTS assay, 72-h
  IC50 values, MRC-5 cells: > 2 µg/mL
[4]; A549, 0.5 μg/mL, 0 h
  Gap closure (%): 0%
[4]; A549, 0.5 μg/mL, 24 h
  Gap closure (%): 3.09 ± 0.25^a,b %
[4]; A549, 0.5 μg/mL, 48 h
  Gap closure (%): 4.36 ± 0.60^a %
[4]; A549, 0.5 μg/mL, 72 h
  Gap closure (%): 4.77 ± 0.19^a %
[4]; A549, 1 μg/mL, 0 h
  Gap closure (%): 0%
[4]; A549, 1 μg/mL, 24 h
  Gap closure (%): 2.52 ± 0.16^a,b %
[4]; A549, 1 μg/mL, 48 h
  Gap closure (%): 3.18 ± 0.04^a,b %
[4]; A549, 1 μg/mL, 72 h
  Gap closure (%): 3.55 ± 0.42^a %
[4]; A549, 2 μg/mL, 0 h
  Gap closure (%): 0%
[4]; A549, 2 μg/mL, 24 h
  Gap closure (%): 2.38 ± 0.06^a,b %
[4]; A549, 2 μg/mL, 48 h
  Gap closure (%): 2.92 ± 0.04^a,b %
[4]; A549, 2 μg/mL, 72 h
  Gap closure (%): 3.53 ± 0.16^a,b %
[5]; A549, 0.5 μg/mL, 24 h
  Invasion (%): 29.01 ± 4.99^a,b %
[5]; A549, 0.5 μg/mL, 48 h
  Invasion (%): 18.62 ± 3.11^a,b %
[5]; A549, 1 μg/mL, 24 h
  Invasion (%): 26.12 ± 4.22^a,b %
[5]; A549, 1 μg/mL, 48 h
  Invasion (%): 16.13 ± 2.66^a,b %
[5]; A549, 2 μg/mL, 24 h
  Invasion (%): 20.91 ± 2.05^a,b %
[5]; A549, 2 μg/mL, 48 h
  Invasion (%): 14.42 ± 1.57^a,b %

## COc1ccc(-c2cc(=O)c3c(O)cc(O[C@@H]4O[C@H](CO[C@@H]5O[C@@H](C)[C@H](O)[C@@H](O)[C@H]5O)[C@@H](O)[C@H](O)[C@H]4O)cc3o2)cc1O [Diosmin, diosmin]
[1]; Homo sapiens, MRC5, 72 h, read-out: IC50 value, MRC-5 cells
  IC50: > 150 µg/mL
[1]; MRC-5, 50 μg/mL, 24 h
  Number of cells: 11,666± 387^a,b
[1]; MRC-5, 50 μg/mL, 48 h
  Number of cells: 14,583 ± 489^b
[1]; MRC-5, 50 μg/mL, 72 h
  Number of cells: 19,583 ± 405^a,b
[1]; MRC-5, 100 μg/mL, 24 h
  Number of cells: 9,583 ± 463^a,b
[1]; MRC-5, 100 μg/mL, 48 h
  Number of cells: 12,083 ± 723^a
[1]; MRC-5, 100 μg/mL, 72 h
  Number of cells: 17,500 ± 456^a,b
[1]; MRC-5, 150 μg/mL, 24 h
  Number of cells: 6,666± 709^a,b
[1]; MRC-5, 150 μg/mL, 48 h
  Number of cells: 10,000 ± 630^a,b
[1]; MRC-5, 150 μg/mL, 72 h
  Number of cells: 15,833 ± 544^a,b
[2]; A549, 50 μg/mL, 24 h
  Number of cells: 13,333± 444^a,b
[2]; A549, 50 μg/mL, 48 h
  Number of cells: 18,333 ± 510^b
[2]; A549, 50 μg/mL, 72 h
  Number of cells: 26,250 ± 392^a,b
[2]; A549, 100 μg/mL, 24 h
  Number of cells: 10,833± 487^a,b
[2]; A549, 100 μg/mL, 48 h
  Number of cells: 13,750 ± 538^a,b
[2]; A549, 100 μg/mL, 72 h
  Number of cells: 18,750 ± 426^a,b
[2]; A549, 150 μg/mL, 24 h
  Number of cells: 6,666± 539^a,b
[2]; A549, 150 μg/mL, 48 h
  Number of cells: 8,750 ± 572^a,b
[2]; A549, 150 μg/mL, 72 h
  Number of cells: 11,250 ± 559^a,b
[2]; Homo sapiens, A549, 72 h, read-out: IC50 values, A549 cells
  IC50: 97.7 ± 4.23 µg/mL (≈ 160 µM)
[6]
  viability at 24 h, 50 μg/mL: 80.9 ± 8.46%
  viability at 24 h, 100 μg/mL: 54.7 ± 7.45%
  viability at 24 h, 150 μg/mL: 44.9 ± 5.58%
  viability at 48 h, 50 μg/mL: 78 ± 9.3%
  viability at 48 h, 100 μg/mL: 53.9 ± 9.19%
  viability at 48 h, 150 μg/mL: 47.5 ± 2.05%
  viability at 72 h, 50 μg/mL: 86.7 ± 1.38%
  viability at 72 h, 100 μg/mL: 71 ± 9.54%
  viability at 72 h, 150 μg/mL: 49.9 ± 8.02%
[3]; Homo sapiens, MRC5, 72 h, read-out: IC50 values, MRC-5 cells
  IC50: 150 ± 6.32 µg/mL (≈ 246 µM)
[7]; A549, 24 h
  viability at 50 µg/mL: 72.3 ± 3.23%
  viability at 100 µg/mL: 61.6 ± 4.07%
  viability at 150 µg/mL: 45.6 ± 4.59%
[7]; A549, 48 h
  viability at 50 µg/mL: 71.1 ± 1.37%
  viability at 100 µg/mL: 57.6 ± 5.15%
  viability at 150 µg/mL: 47.3 ± 6.78%
[7]; A549, 72 h
  viability at 50 µg/mL: 54.9 ± 3.43%
  viability at 100 µg/mL: 50.7 ± 1.19%
  viability at 150 µg/mL: 35.6 ± 5.95%
[7]; A549, 72 h, read-out: IC50 values, A549 cells
  IC50: 106 ± 3.52 µg/mL (≈ 175 µM)
[4]; A549, 50 μg/mL, 0 h
  Gap closure (%): 0%
[4]; A549, 50 μg/mL, 24 h
  Gap closure (%): 4.88 ± 0.82^a %
[4]; A549, 50 μg/mL, 48 h
  Gap closure (%): 7.58 ± 1.07^a,b %
[4]; A549, 50 μg/mL, 72 h
  Gap closure (%): 10.82 ± 1.10^b %
[4]; A549, 100 μg/mL, 0 h
  Gap closure (%): 0%
[4]; A549, 100 μg/mL, 24 h
  Gap closure (%): 3.97 ± 0.26^a %
[4]; A549, 100 μg/mL, 48 h
  Gap closure (%): 6.08 ± 0.87^a %
[4]; A549, 100 μg/mL, 72 h
  Gap closure (%): 8.24 ± 0.67^a,b %
[4]; A549, 150 μg/mL, 0 h
  Gap closure (%): 0%
[4]; A549, 150 μg/mL, 24 h
  Gap closure (%): 3.32 ± 0.19^a,b %
[4]; A549, 150 μg/mL, 48 h
  Gap closure (%): 5.32 ± 0.64^a %
[4]; A549, 150 μg/mL, 72 h
  Gap closure (%): 6.84 ± 0.55^a,b %
[5]; A549, 50 μg/mL, 24 h
  Invasion (%): 43.51 ± 2.39^a,b %
[5]; A549, 50 μg/mL, 48 h
  Invasion (%): 38.05 ± 5.14^a,b %
[5]; A549, 100 μg/mL, 24 h
  Invasion (%): 38.60 ± 3.31^a,b %
[5]; A549, 100 μg/mL, 48 h
  Invasion (%): 31.39 ± 2.71^a,b %
[5]; A549, 150 μg/mL, 24 h
  Invasion (%): 34.79 ± 3.59^a,b %
[5]; A549, 150 μg/mL, 48 h
  Invasion (%): 27.60 ± 1.62^a,b %
[5]; A549, 150 μg/mL, 48 h, listed as diosmin
  Invasion (%): 27.60 ± 1.62%
